Experimental data reported in ChEMBL document CHEMBL3046718, “Synthesis and herbicidal activity of 5-(4-hydroxybenzyl)-2-thioxoimidazolidin-4-one esters” (2011).

Columns and labels:
Type in all cases: functional
Zea mays [1] = experiment: Herbicidal activity against Zea mays (maize) assessed as inhibition of root growth at 200 ug/ml relative to control; conditions: read-out: GI
Method in brief: (§1)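 Seedlings were grown in an illumination incubator from ten Zea mays seeds or five Triticum aestivum seeds per plate, on filter paper wetted with 2 mL of test solution at 200 mg/L. Distilled water served as blank and metazachlor as positive control. Inhibitory ratio (0–100%) was scored against distilled water.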

Triticum aestivum [2] = experiment: Herbicidal activity against Triticum aestivum (wheat) assessed as inhibition of root growth at 200 ug/ml relative to control; conditions: read-out: GI; method in brief: as §1
Triticum aestivum [3] = experiment: Herbicidal activity against Triticum aestivum (wheat) assessed as inhibition of height growth at 200 ug/ml relative to control; conditions: read-out: GI; method in brief: as §1
Zea mays [4] = experiment: Herbicidal activity against Zea mays (maize) assessed as inhibition of height growth at 200 ug/ml relative to control; conditions: read-out: GI; method in brief: as §1
Arabidopsis thaliana = experiment: Herbicidal activity against Arabidopsis thaliana assessed as inhibition of seed germination at 200 ug/ml relative to control
Method in brief: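 Five sterilized Arabidopsis thaliana […] per well in 24-well sterile plates, each with 100 μL of test solution at 200 mg/L, grown in an illumination incubator. Distilled water served as blank and metazachlor as positive control. Inhibitory ratio (0–100%) was scored against distilled water.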

Stellaria media [5] = experiment: Herbicidal activity against Stellaria media at 1000 g/ha treated as post-emergence under greenhouse condition
Echinochloa crus-galli [6] = experiment: Herbicidal activity against Echinochloa crus-galli (barnyard grass) at 1000 g/ha treated as post-emergence under greenhouse condition
Setaria viridis [7] = experiment: Herbicidal activity against Setaria viridis (green foxtail) at 1000 g/ha treated as post-emergence under greenhouse condition
Setaria viridis [8] = experiment: Herbicidal activity against Setaria viridis (green foxtail) at 1000 g/ha treated as pre-emergence under greenhouse condition
Echinochloa crus-galli [9] = experiment: Herbicidal activity against Echinochloa crus-galli (barnyard grass) at 1000 g/ha treated as pre-emergence under greenhouse condition
Stellaria media [10] = experiment: Herbicidal activity against Stellaria media at 1000 g/ha treated as pre-emergence under greenhouse condition

Structure (SMILES)	inhibition of growth at 200 µg/mL (Zea mays [1])	inhibition of growth at 200 µg/mL (Triticum aestivum [2])	inhibition of growth at 200 µg/mL (Triticum aestivum [3])	inhibition of growth at 200 µg/mL (Zea mays [4])	inhibition at 200 µg/mL (Arabidopsis thaliana)	inhibition at 1000 g/ha (Stellaria media [5])	inhibition at 1000 g/ha (Echinochloa crus-galli [6])	inhibition at 1000 g/ha (Setaria viridis [7])	inhibition at 1000 g/ha (Setaria viridis [8])	inhibition at 1000 g/ha (Echinochloa crus-galli [9])	inhibition at 1000 g/ha (Stellaria media [10])
Cc1ccccc1C(=O)Oc1ccc(CC2NC(=S)NC2=O)cc1 (configuration not stated)	33.5%	20.7%	5.8%	53.2%	60%	–	–	–	–	–	–
COc1ccc(C(=O)Oc2ccc(CC3NC(=S)NC3=O)cc2)cc1OC (configuration not stated)	64.2%	43.1%	26.1%	57.9%	50%	–	–	–	–	–	–
O=C(Cc1ccccc1)Oc1ccc(CC2NC(=S)NC2=O)cc1 (configuration not stated)	58.1%	42.1%	34.9%	53.9%	20%	–	–	–	–	–	–
O=C(COc1ccc(Cl)cc1Cl)Oc1ccc(CC2NC(=S)NC2=O)cc1 (configuration not stated)	74.9%	99.6%	97.8%	65.5%	50%	–	–	–	–	–	–
COc1ccccc1C(=O)Oc1ccc(CC2NC(=S)NC2=O)cc1 (configuration not stated)	-29%	79.1%	81.3%	-26.2%	50%	–	–	–	–	–	–
O=C(COc1ccc(Cl)cc1)Oc1ccc(CC2NC(=S)NC2=O)cc1 (configuration not stated)	59.4%	99.6%	95.2%	16.4%	40%	–	–	–	–	–	–
COc1cc(C(=O)Oc2ccc(CC3NC(=S)NC3=O)cc2)cc(OC)c1OC (configuration not stated)	19.9%	59.7%	42.3%	22.1%	10%	–	–	–	–	–	–
O=C(Oc1ccc(CC2NC(=S)NC2=O)cc1)c1ccc(-c2ccccc2)cc1 (configuration not stated)	48.7%	3.2%	20.9%	42.4%	5%	–	–	–	–	–	–
CC(C)(C)c1ccc(C(=O)Oc2ccc(CC3NC(=S)NC3=O)cc2)cc1 (configuration not stated)	22.5%	25.9%	55.5%	30.9%	10%	–	–	–	–	–	–
O=C(Cc1cccc2ccccc12)Oc1ccc(CC2NC(=S)NC2=O)cc1 (configuration not stated)	88%	56.7%	100%	77.4%	10%	0%	0%	0%	50%	50%	60%
O=C(Oc1ccc(CC2NC(=S)NC2=O)cc1)c1cc([N+](=O)[O-])cc([N+](=O)[O-])c1 (configuration not stated)	71%	18.8%	86.2%	27.8%	5%	–	–	–	–	–	–
O=C(Oc1ccc(CC2NC(=S)NC2=O)cc1)c1cccs1 (configuration not stated)	-24.7%	15.5%	-1.2%	11.6%	20%	–	–	–	–	–	–
O=C(/C=C/c1ccccc1)Oc1ccc(CC2NC(=S)NC2=O)cc1 (configuration not stated)	77.9%	2.5%	33.8%	52.7%	10%	–	–	–	–	–	–
O=C(Cc1cc(C(F)(F)F)cc(C(F)(F)F)c1)Oc1ccc(CC2NC(=S)NC2=O)cc1 (configuration not stated)	71.5%	32.7%	65.5%	45.5%	5%	–	–	–	–	–	–
O=C(Cc1ccc(F)cc1)Oc1ccc(CC2NC(=S)NC2=O)cc1 (configuration not stated)	77.3%	86.6%	50.2%	70.1%	20%	–	–	–	–	–	–
O=C(Oc1ccc(CC2NC(=S)NC2=O)cc1)c1ccco1 (configuration not stated)	60.7%	30.3%	27.5%	72.8%	40%	–	–	–	–	–	–
CC(=O)Oc1ccc(CC2NC(=S)NC2=O)cc1 (configuration not stated)	-6.7%	20.9%	-3.6%	-14.5%	10%	–	–	–	–	–	–
O=C(Oc1ccc(CC2NC(=S)NC2=O)cc1)c1ccc(F)cc1 (configuration not stated)	66.3%	-8.5%	-22.9%	32.8%	20%	–	–	–	–	–	–

Structure (SMILES)	inhibition of growth at 200 µg/mL (Zea mays [1])	inhibition of growth at 200 µg/mL (Triticum aestivum [2])	inhibition of growth at 200 µg/mL (Triticum aestivum [3])	inhibition of growth at 200 µg/mL (Zea mays [4])	inhibition at 200 µg/mL (Arabidopsis thaliana)	inhibition at 1000 g/ha (Stellaria media [5])	inhibition at 1000 g/ha (Echinochloa crus-galli [6])	inhibition at 1000 g/ha (Setaria viridis [7])	inhibition at 1000 g/ha (Setaria viridis [8])	inhibition at 1000 g/ha (Echinochloa crus-galli [9])	inhibition at 1000 g/ha (Stellaria media [10])
O=C(Oc1ccc(CC2NC(=S)NC2=O)cc1)c1ccccc1 (configuration not stated)	44.5%	16.2%	-11.1%	26.6%	10%	–	–	–	–	–	–
O=C(Oc1ccc(CC2NC(=S)NC2=O)cc1)c1cccc([N+](=O)[O-])c1 (configuration not stated)	-16.3%	16.3%	20.6%	3.9%	20%	–	–	–	–	–	–
O=C(Oc1ccc(CC2NC(=S)NC2=O)cc1)c1ccccc1F (configuration not stated)	-30.2%	57.9%	48.4%	-19.4%	30%	–	–	–	–	–	–
COc1ccc(C(=O)Oc2ccc(CC3NC(=S)NC3=O)cc2)c(OC)c1 (configuration not stated)	-11.6%	10.7%	-2.9%	19.6%	20%	–	–	–	–	–	–
COc1cccc(C(=O)Oc2ccc(CC3NC(=S)NC3=O)cc2)c1OC (configuration not stated)	11.2%	20.9%	-10.9%	6.7%	20%	–	–	–	–	–	–
O=C(Oc1ccc(CC2NC(=S)NC2=O)cc1)c1ccccc1Cl (configuration not stated)	5.9%	53.4%	24.7%	53.4%	30%	–	–	–	–	–	–
O=C(Oc1ccc(CC2NC(=S)NC2=O)cc1)c1ccccc1[N+](=O)[O-] (configuration not stated)	7.6%	10.6%	3.7%	63.6%	40%	–	–	–	–	–	–
O=C(Oc1ccc(CC2NC(=S)NC2=O)cc1)c1cccc(Cl)c1 (configuration not stated)	22.1%	47.5%	8.8%	41.7%	70%	–	–	–	–	–	–
O=C(Oc1ccc(CC2NC(=S)NC2=O)cc1)c1ccc(Br)cc1 (configuration not stated)	22%	-48%	5.2%	14.7%	60%	–	–	–	–	–	–
O=C(Oc1ccc(CC2NC(=S)NC2=O)cc1)c1ccc(Cl)cc1 (configuration not stated)	8.6%	-13.6%	-12.9%	23.5%	40%	–	–	–	–	–	–
O=C(Oc1ccc(CC2NC(=S)NC2=O)cc1)c1ccc(Cl)c(Cl)c1 (configuration not stated)	24.1%	7%	-15.8%	36.7%	40%	–	–	–	–	–	–
O=C(Oc1ccc(CC2NC(=S)NC2=O)cc1)c1ccc(Cl)c([N+](=O)[O-])c1 (configuration not stated)	44.2%	2.6%	-3.7%	54.4%	50%	–	–	–	–	–	–
Cc1cccc(C(=O)Oc2ccc(CC3NC(=S)NC3=O)cc2)c1 (configuration not stated)	61.3%	12.7%	-14.8%	62.8%	50%	–	–	–	–	–	–
O=C(Oc1ccc(CC2NC(=S)NC2=O)cc1)c1ccc([N+](=O)[O-])cc1 (configuration not stated)	100%	-25.8%	-24.6%	100%	40%	0%	0%	0%	50%	50%	60%
COc1ccc(C(=O)Oc2ccc(CC3NC(=S)NC3=O)cc2)cc1 (configuration not stated)	17.8%	32.2%	25.1%	33.5%	30%	–	–	–	–	–	–
Cc1ccc(C(=O)Oc2ccc(CC3NC(=S)NC3=O)cc2)cc1 (configuration not stated)	38.7%	16.8%	1.27%	27.9%	60%	–	–	–	–	–	–
Cc1cccc(C)c1N(Cn1cccn1)C(=O)CCl [METAZACHLOR]	83%	77.7%	78.6%	79%	70%	–	–	–	–	–	–
